Experiment [1] in a line: inhibitors of TNFa-induced NFkB p65 translocation, primary screen, imaging, HUVEC, MLSMR starter and 10KST1 sets (AID 438).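 Also: compound added about 3h40 before a 20 min TNFalpha stimulation.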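 As to inhibition: signal is the nuclear over cytoplasmic p65 intensity ratio per well.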 Conditions: HUVEC TNFa-induced p65 nuclear translocation; cell count: measured here: nuclei count (cytotoxicity indicator), at 2.08 µM; inhibition: at 2 µM, stronger effect = higher value, 0% TNFa-plus-vehicle, 100% no-TNFa wells.
Experiment [2] can be described thus: endothelial E-selectin expression blockers – imaging, HUVEC, immunofluorescence, MLSMR starter and 10KST1 sets, primary screen (AID 487;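 active = visually confirmed hit in the image check and inhibition above 20%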;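 as to inhibition: signal is fraction of cell area covered by stained E-selectin grains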;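 as to nuclei count: 100% = median nuclei count of all wells on the same plate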). Particulars: HUVEC TNFalpha-induced E-selectin immunofluorescence imaging, at 2 µM; inhibition: stronger effect = higher value; nuclei count: measured here: cell number, toxicity.
A short description of experiment [3]: Primary imaging screen for DUSP6 inhibitors that restore phospho-Erk in transfected HeLa cells, chemical complementation (AID 609;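 active = compounds giving at least 50% inhibition in the cell-based MKP-3 phosphatase rescue imaging test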;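 as to inhibition: phospho-Erk level distribution per well compared with pooled transfected vehicle control wells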). Particulars: HeLa MKP-3 transfected, phospho-Erk imaging KS statistic, at 10 µM, cells stimulated with TPA for 15 min.
The target of experiment [4] is Dual specificity protein phosphatase 6 (Homo sapiens) (UniProt Q16828). The experiment is described as above. Conditions: HeLa MKP-3 transfected, phospho-Erk imaging KS statistic; at 10 µM; stronger effect = higher value; cells stimulated with TPA for 15 min.
Chain of Dual specificity protein phosphatase 6 (Homo sapiens) (Q16828 whole entry, looked up): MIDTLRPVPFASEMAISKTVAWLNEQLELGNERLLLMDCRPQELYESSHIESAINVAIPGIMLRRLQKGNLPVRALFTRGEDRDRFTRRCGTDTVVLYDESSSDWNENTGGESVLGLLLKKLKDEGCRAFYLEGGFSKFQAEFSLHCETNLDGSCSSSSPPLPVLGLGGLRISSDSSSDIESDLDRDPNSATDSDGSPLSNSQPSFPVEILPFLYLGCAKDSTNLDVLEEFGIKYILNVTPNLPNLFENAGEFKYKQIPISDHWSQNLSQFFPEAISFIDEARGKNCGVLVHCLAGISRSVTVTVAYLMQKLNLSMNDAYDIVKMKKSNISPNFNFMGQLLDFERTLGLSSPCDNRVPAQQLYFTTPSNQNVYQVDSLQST
Experiment [5] has as its target Voltage-gated potassium channel subunit beta-2 (Rattus norvegicus) (UniProt P62483). The experiment can be described thus: inhibitors of rat Kvbeta2 reductase activity – biochemical, NADPH fluorescence, primary screen (AID 622;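 active = fluorescence slope higher than the sample average by over 3 SD, cut at about -0.22 in these data, passing the limit was not always enough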;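 also: slope of raw intensity against log time taken from 70 to 1610 s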). Particulars: recombinant KvBeta, 4-cyanobenzaldehyde reduction, at 10 µM, stronger effect = higher value.
The target is the same in experiment [6]. As to the kind of experiment: enhancers of rat Kvbeta2 NADPH turnover – biochemical, NADPH fluorescence, primary screen (AID 623;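 active = NADPH fluorescence slope more negative than the mean of all samples by about 3 SD, 99.7% confidence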;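 also: fluorescence intensity change per second fitted from 20 to 320 s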). Particulars: Recombinant KvBeta, NADPH fluorescence decrease slope, 10 min; at 10 µM; stronger effect = lower value.
In experiment [7] the target is Alpha-2C adrenergic receptor (Homo sapiens) (UniProt P18825). The experiment can be described thus: compounds altering alpha2C-coupled GIRK flux – cell-based, HEK293 alpha2C/GIRK1/2, thallium flux, primary screen (AID 624;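 active = fluorescence slope after compound addition differing from the mean of all screened samples at 99.7% confidence, in either direction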;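 also: slope of fluorescence ratio to pre-addition baseline per second over 15 to 24 s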). Particulars: thallium flux BTC fluorescence, at 10 µM, actives lie on both sides.
Chain of Alpha-2C adrenergic receptor (Homo sapiens) (P18825 whole entry, looked up): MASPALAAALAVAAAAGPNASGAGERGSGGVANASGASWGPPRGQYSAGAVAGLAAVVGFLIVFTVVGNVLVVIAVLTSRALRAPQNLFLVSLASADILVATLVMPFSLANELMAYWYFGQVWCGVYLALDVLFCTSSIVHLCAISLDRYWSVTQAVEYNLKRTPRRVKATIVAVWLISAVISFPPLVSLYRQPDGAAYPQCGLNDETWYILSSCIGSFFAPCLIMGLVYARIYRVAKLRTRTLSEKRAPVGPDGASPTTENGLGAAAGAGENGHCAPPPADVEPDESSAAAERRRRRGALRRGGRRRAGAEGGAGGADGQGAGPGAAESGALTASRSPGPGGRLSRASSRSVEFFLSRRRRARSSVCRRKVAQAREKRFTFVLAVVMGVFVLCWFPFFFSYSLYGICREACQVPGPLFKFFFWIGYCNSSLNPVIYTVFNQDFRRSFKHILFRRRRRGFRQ
Experiment [8] in a line: inhibitors of larval lipid processing in zebrafish, primary screen, whole organism, PED6 fluorescence, gall bladder and intestine (AID 686;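 active = a full or partial loss of lipid-probe fluorescence in the fish gall bladder, intestine or both, judged by eye; inactive = no fluorescence loss, or compound toxic to the fish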;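 also: larvae 5 to 7 days old with five fish per well; signal comes from phospholipase A2 cleavage of quenched PED6 carried via bile; overnight exposure to compound and PED6 before scoring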). Particulars: Zebrafish larvae PED6 lipid processing, fluorescence scoring; screened at 20 µM (by protocol). The method in brief: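 Test system – live zebrafish larvae aged 5-7 days, whole organism · Buffer or medium – E3 fish medium · Reagent – quenched phospholipase substrate PED6, 100 nM final, ingested by larvae · Doses – 20 µM single dose · Incubation – overnight compound and PED6 incubation · Technique – visual fluorescence microscopy scoring of gall bladder, gut · Read-out basis – visual per-well fluorescence inhibition score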

The nature of experiment [9]: loss of swimming-algae plug formation – whole organism, Chlamydomonas reinhardtii, WT vs cilia-less mutant, absorbance, 96-well, primary screen (AID 463189;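 active = inhibition at or above 50% relative to wild type and mutant plate controls; inactive = inhibition below 50%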;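 also: 0% = wild type cc124 cells in DMSO and 100% = ciliumless bld1 mutant cells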). Conditions: Chlamydomonas reinhardtii gravitaxis, OD600 absorbance, 2 days; at 10 µM; stronger effect = higher value.
[10] abbreviates: measured here: cell density z-score.
Where [11] appears, read: measured here: nuclear c-Myc green intensity z-score.
[12] abbreviates: measured here: nuclear pErk red intensity z-score, stronger effect = higher value.

Activity calls are given as the source filed them.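 The calls were made as follows, unless noted: active = inhibition above 20% together with a positive visual image hit; inconclusive = visual image hit but inhibition not above 20%; inactive = no visual image hit.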

Chain of Voltage-gated potassium channel subunit beta-2 (Rattus norvegicus) (P62483 whole entry, looked up): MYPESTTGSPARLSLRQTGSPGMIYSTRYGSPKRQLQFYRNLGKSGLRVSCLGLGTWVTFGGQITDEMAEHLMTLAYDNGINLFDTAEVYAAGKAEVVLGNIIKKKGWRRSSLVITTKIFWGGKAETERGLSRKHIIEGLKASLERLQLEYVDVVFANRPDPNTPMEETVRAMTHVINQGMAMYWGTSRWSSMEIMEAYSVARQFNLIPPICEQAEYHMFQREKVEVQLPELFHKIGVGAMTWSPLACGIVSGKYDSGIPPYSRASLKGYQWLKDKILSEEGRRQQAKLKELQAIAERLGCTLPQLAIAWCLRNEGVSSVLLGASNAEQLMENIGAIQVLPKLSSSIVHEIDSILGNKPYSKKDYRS

Turning to `O=C(Nc1cccnc1)c1cccnc1`, in [1], the cell count was determined as 639. Further, the inhibition in experiment [1] is 0.9% (inactive); in [2], -26.7% (inactive); in [4] it was 0.671% (inactive); in [9] it was 3.69% (inactive). This compound showed a nuclei count in experiment [2] of 158%. Also, the z-score in experiment [3] (setting [10]) was -0.532; in [3] (setting [11]) it was 0.364; in [3] (setting [12]) it was -0.22. For the same compound, the fluorescence slope in experiment [5] was -0.534 (inactive). In addition, in experiment [6], the NADPH fluorescence slope is -3.1e-05 (inactive). Moreover, the slope in [7] is 0.00505 (inactive). For the same compound, the compound was classed as inactive in experiment [8].
In the case of `Clc1ccccc1-c1nn2c(-c3ccccn3)nnc2s1`, the cell count in experiment [1] stood at 603. Also, the inhibition in [1] is -6.7% (inactive); in experiment [2], -82.4% (inactive); in experiment [4], -0.674% (inactive); in [9] it was 48.8% (inactive). In addition, the nuclei count in [2] came to 167%. The z-score in experiment [3] (setting [10]) was 0.327; in [3] (setting [11]), 0.132; in experiment [3] (setting [12]), -0.483. Also, the fluorescence slope in experiment [5] is -0.404 (inactive). In experiment [6], the NADPH fluorescence slope was -0.000155 (inactive). The slope in experiment [7] is 0.00777 (inactive). The result in experiment [8] was inactive.
With `Cn1ncc2nnn(-c3ccccc3)c(=O)c21`, in experiment [1], the cell count is 492. The inhibition was -0.2% (inactive) in [1], -10.3% (inactive) in experiment [2], -1.12% (inactive) in experiment [4] and -10.6% (inactive) in [9]. Besides, the nuclei count in [2] came to 107%. In addition, the z-score in experiment [3] (setting [10]) was -0.32; in experiment [3] (setting [11]), 1.71; in experiment [3] (setting [12]), -1.2. The fluorescence slope in [5] was -0.497 (inactive). The NADPH fluorescence slope in experiment [6] is -0.000269 (inactive). Moreover, in experiment [7], the slope is 0.00475 (inactive). In addition, the compound was classed as inactive in [8].
On to `COc1cc(C2CC(C(F)(F)F)n3ncc(C(=O)O)c3N2)cc(OC)c1OC` (stereo unspecified), for which, in experiment [1], the cell count turned out to be 515. In addition, the inhibition in [1] is -6.9% (inactive); in experiment [2], 18.3% (inactive); in [4], -2.07% (inactive); in experiment [9], -0.326% (inactive). In [2], this compound displayed a nuclei count of 119%. The z-score in [3] (setting [10]) is -0.754; in experiment [3] (setting [11]), 0.674; in experiment [3] (setting [12]) it was 1.11. Also, the fluorescence slope in experiment [5] was -0.517 (inactive). The NADPH fluorescence slope in [6] is -9.9e-05 (inactive). Also, the slope in experiment [7] is 0.0046 (inactive). In addition, the result in experiment [8] was inactive.
For the compound `CC1(C)Cc2c(C#N)c(NCc3ccco3)nc(-c3ccco3)c2CO1`, the cell count in experiment [1] was 598. Besides, the inhibition in experiment [1] was 3.9% (inactive); in experiment [2], -12.9% (inactive); in experiment [4], -6.86% (inactive); in [9], 53.9% (active). Further, the nuclei count in experiment [2] was 178%. The z-score is 0.978 in [3] (setting [10]), -1.81 in experiment [3] (setting [11]) and 0.89 in experiment [3] (setting [12]). For the same compound, the fluorescence slope in experiment [5] was -0.29 (inactive). For the same compound, the NADPH fluorescence slope in [6] is -9.7e-06 (inactive). Also, in experiment [7], the slope was 0.00397 (inactive). Also, the outcome in experiment [8] is “active; weak signal in gallbladder and intestine”.
`COc1ccc(C2CC(=O)c3sc(N)nc3C2)cc1` (stereo unspecified): in experiment [1], the cell count worked out at 424. The inhibition is -15.2% (inactive) in experiment [1], -328% (inactive) in experiment [2], 26.6% (inactive) in experiment [4] and 0.76% (inactive) in experiment [9]. Also, in experiment [2], the nuclei count was determined as 147%. The results for the z-score in experiment [3] (setting [10]), in experiment [3] (setting [11]) and in experiment [3] (setting [12]) were 0.261, -0.0796 and -0.89, respectively. Besides, in [5], the fluorescence slope is -0.408 (inactive). Also, in experiment [6], the NADPH fluorescence slope is -1.9e-05 (inactive). For the same compound, in experiment [7], the slope is 0.00734 (inactive). The call in [8] was inactive.
With `O=C1[C@@H]2[C@H](C(=O)N1O)[C@H]1C=C[C@@H]2C1`, the cell count in experiment [1] turned out to be 468. In addition, the inhibition was -1% (inactive) in experiment [1], -174% (inactive) in experiment [2], 1.04% (inactive) in [4] and 2.48% (inactive) in [9]. In experiment [2], the nuclei count is 209%. Also, the z-score was -1.39 in [3] (setting [10]), 1.02 in experiment [3] (setting [11]) and 0.777 in [3] (setting [12]). Moreover, in experiment [5], the fluorescence slope was -0.392 (inactive). The NADPH fluorescence slope in [6] is -1.7e-05 (inactive). The slope in experiment [7] is 0.00509 (inactive). The compound was called inactive in experiment [8].

Broadly, the inhibition is the drop in the measured response relative to a control, in per cent.

(Values after PubChem BioAssay.)
